Results gathered from unrelated publications.
Target: Serine/threonine-protein kinase ULK3 (ULK3, Homo sapiens, UniProt Q6PHR2)
Residues used in one study (Q6PHR2 1-472): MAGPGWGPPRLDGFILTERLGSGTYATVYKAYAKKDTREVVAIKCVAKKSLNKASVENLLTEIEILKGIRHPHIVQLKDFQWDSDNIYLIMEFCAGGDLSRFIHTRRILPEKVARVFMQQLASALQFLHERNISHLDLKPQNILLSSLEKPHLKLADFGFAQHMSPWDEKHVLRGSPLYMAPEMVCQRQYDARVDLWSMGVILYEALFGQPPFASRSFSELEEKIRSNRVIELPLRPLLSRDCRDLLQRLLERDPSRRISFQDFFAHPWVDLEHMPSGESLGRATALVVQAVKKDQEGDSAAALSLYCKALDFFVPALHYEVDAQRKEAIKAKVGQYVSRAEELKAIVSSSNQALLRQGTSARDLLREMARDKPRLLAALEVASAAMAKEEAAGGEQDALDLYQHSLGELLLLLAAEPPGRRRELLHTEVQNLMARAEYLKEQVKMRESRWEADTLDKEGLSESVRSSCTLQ

Clc1ccc(Nc2nnc(Cc3ccncc3)c3ccccc23)cc1
remaining signal (cell-free assay; 0.5 µM): 101%

CCCS(=O)(=O)Nc1ccc(F)c(C(=O)c2c[nH]c3ncc(-c4ccc(Cl)cc4)cc23)c1F
inhibition (enzyme activity, inhibitor; 1 µM): < 10%

O=C(Nc1cnn(-c2csc(C(=O)NC3COC3)c2)c1)Nc1c(F)cccc1Cl
remaining activity (enzyme activity, inhibitor; 5 µM): 76.6%

COc1cc(Cl)c(C(=O)N[C@@H](CN[C@H]2CC[C@@H](N)CC2)Cc2ccc(C#N)cc2)cc1-c1ccc(CN[C@H](C)c2ccc(C)cc2)o1
remaining activity (enzyme activity, inhibitor; 1 µM): 98%

COc1cccc2c(NCc3ccccc3)nc(-n3c(N)nc4ccccc43)nc12
inhibition (target engagement in cells, inhibitor, chemoproteomics; 20 mM): -11.6%

CC(C)(O)[C@H]1CC[C@H](Nc2ccc3ncc(-c4cccc(C(F)(F)F)c4)n3n2)CC1
remaining activity (enzyme activity, inhibitor; 1 µM): 86.2%

Nc1cnc(N2CCc3cc(S(=O)(=O)Nc4c(F)cc(Cl)cc4F)cc(N4CCCC4=O)c32)nc1
remaining binding (cell-free assay, competition with immobilised ligand; 1 µM): 100%

Oc1cccc(-c2nc(N3CCOCC3)c3oc4ncccc4c3n2)c1
remaining signal (cell-free assay; 0.5 µM): 99.7%

C[C@@]1(Cc2ccc(C#N)cc2)C(=O)N(c2cc(Cl)cc(Cl)c2)c2ncc(C(=O)NC3(c4nc(C5CCC5)no4)CC3)n21
remaining binding (cell-free assay, competition with immobilised ligand; 1 µM): 100%

CS(=O)(=O)CCNCc1ccc(-c2ccc3ncnc(Nc4ccc(OCc5cccc(F)c5)c(Cl)c4)c3c2)o1
remaining signal (cell-free assay; 0.5 µM): 106%

Cn1nc(C(F)(F)F)cc1-c1cnc(N2CCc3cc(S(=O)(=O)Nc4c(F)cc(Cl)cc4F)cc(N4CCCC4=O)c32)nc1
remaining binding (cell-free assay, competition with immobilised ligand; 1 µM): 100%

COc1cc2ncnc(Nc3ccc(F)c(Cl)c3)c2cc1OCCCN1CCOCC1
remaining signal (cell-free assay; 0.5 µM): 108%

CCc1ccccc1C(=O)Nc1n[nH]c2c(C)c(F)c(C3C(C#N)=C(C)N(C)C(C)=C3C#N)cc12
remaining binding (cell-free assay, competition with immobilised ligand; 1 µM): 82%

O=C(Nc1cnn(-c2csc(C(=O)NC3COC3)c2)c1)Nc1ccccc1Cl
remaining activity (enzyme activity, inhibitor; 5 µM): 111%
